Reference: ChEMBL document CHEMBL5030521, “Design, Synthesis, and Characterization of Novel sn-1 Heterocyclic DAG-Lactones as PKC Activators” (J Med Chem, 2021)
The source made the active and inactive calls.

Assays:
[1] = biological target: T1, Protein kinase C alpha type (Homo sapiens, UniProt P17252); test: Displacement of [3H]-PDBu from recombinant human PKCalpha at 30 uM by scintillation counter method relative to control
Method in brief: (§1)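 Competition of 2 nM [3H]PDBu by test ligand at a single fixed concentration (value in line); 50 mM Tris-HCl pH 7.4, 100 μg/mL porcine brain phosphatidylserine, 5 mg/mL bovine IgG, 0.003% Tx-100, 20 ng/tube enzyme; 0.1 mM Ca2+ for PKCα, 1 mM EGTA for PKCε. 5 min at 37 °C, PEG precipitation, bound and free counted separately; nonspecific with 10 μM cold PDBu; triplicates.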

[2] = biological target: T2, Protein kinase C epsilon type (Homo sapiens) (UniProt Q02156); test: Displacement of [3H]-PDBu from recombinant human PKCepsilon at 30 uM by scintillation counter method relative to control; method in brief: as §1
T2 sequence (whole entry): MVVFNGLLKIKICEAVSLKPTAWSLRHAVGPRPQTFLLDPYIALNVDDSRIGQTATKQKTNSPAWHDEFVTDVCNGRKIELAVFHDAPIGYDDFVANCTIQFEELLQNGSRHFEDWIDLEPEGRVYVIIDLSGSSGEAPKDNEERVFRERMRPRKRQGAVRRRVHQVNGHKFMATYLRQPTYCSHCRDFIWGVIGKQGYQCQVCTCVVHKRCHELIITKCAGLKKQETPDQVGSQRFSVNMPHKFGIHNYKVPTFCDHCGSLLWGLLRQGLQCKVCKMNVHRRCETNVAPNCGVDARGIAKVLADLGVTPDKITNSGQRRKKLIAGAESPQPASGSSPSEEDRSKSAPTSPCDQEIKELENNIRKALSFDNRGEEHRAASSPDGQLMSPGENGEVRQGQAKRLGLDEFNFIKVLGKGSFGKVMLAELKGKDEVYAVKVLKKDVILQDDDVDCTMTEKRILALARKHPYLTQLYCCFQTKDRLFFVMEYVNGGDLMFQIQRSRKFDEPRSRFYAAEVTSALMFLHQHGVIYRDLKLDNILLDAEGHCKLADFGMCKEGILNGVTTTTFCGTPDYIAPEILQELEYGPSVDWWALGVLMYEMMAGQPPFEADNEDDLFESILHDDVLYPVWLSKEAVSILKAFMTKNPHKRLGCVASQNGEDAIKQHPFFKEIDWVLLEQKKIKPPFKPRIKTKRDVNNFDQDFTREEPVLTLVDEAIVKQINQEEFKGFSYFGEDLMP

[3] = biological target: T2, Protein kinase C epsilon type (Homo sapiens); test: Activation of GFP-fused PKCepsilon in HeLa cells assessed as translocation of PKCepsilon from cytosol to membrane measured after 30 mins by DAPI staining based fluorescence microscopy; format: subcellular
Method in brief: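 HeLa cells transfected with pEGFP-N1-PKCε, plated on coverslips, serum-starved 24 h after 24 h, then treated 30 min; methanol-fixed, DAPI counterstained, imaged by fluorescence microscopy. Membrane/cytosol ratio from line intensity profiles across ~10–15 cells/group, operator blinded; mean ± SD; PMA 100 nM as control.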

[4] = biological target: T2, Protein kinase C epsilon type (Homo sapiens); test: Displacement of [3H]-PDBu from recombinant human PKCepsilon at 10 uM by scintillation counter method relative to control; method in brief: as §1
[5] = biological target: T1, Protein kinase C alpha type; test: Displacement of [3H]-PDBu from recombinant human PKCalpha by scintillation counter method
Method in brief: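 [3H]PDBu (2 nM) competition with increasing ligand in 50 mM Tris-HCl pH 7.4, 100 μg/mL porcine brain phosphatidylserine, 0.1 mM Ca2+ (PKCα), 5 mg/mL bovine IgG, 0.003% Triton X-100, 20 ng enzyme/tube; nonspecific with 10 μM PDBu. 37 °C 5 min, PEG precipitation, bound and free counted by scintillation. Triplicates; Ki from ID50; three experiments, mean ± SEM.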

[6] = biological target: T3, Protein kinase C epsilon type (Homo sapiens, UniProt Q02156); test: Displacement of [3H]-PDBu from recombinant human PKCepsilon by scintillation counter method
T3 sequence (Q02156 whole entry): T2 sequence (whole entry)
Method in brief: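 PKCε with 2 nM [3H]PDBu plus increasing competitor concentrations, in 50 mM Tris-HCl pH 7.4, 100 μg/mL phosphatidylserine, 1 mM EGTA, 5 mg/mL bovine IgG, 0.003% Tx-100, 20 ng/tube enzyme; 37 °C 5 min, then PEG precipitation and counting of pellet and supernatant. Nonspecific binding from 10 μM unlabeled PDBu. Ki derived from competition-curve ID50; mean ± SEM of three experiments, triplicate points.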

A549 [7] = test: Induction of ruffle formation in human A549 cells transfected with PKCepsilon siRNA at 1 microM incubated for 30 mins using phalloidin-rhodamine staining based microscopic analysis; format: functional, cell-based
Method in brief: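 A549 cells transfected with PKCε siRNA duplexes (two sequences) or nontarget control; 48 h later treated 1 μM for 30 min, formaldehyde-fixed, phalloidin-rhodamine stained; ruffle area/cell by intensity thresholding. Knockdown checked by Q-PCR mRNA and Western blot.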

A549 [8] = test: Induction of ruffle formation in human A549 cells at 1 microM incubated for 30 mins using phalloidin-rhodamine staining based microscopic analysis; format: functional, cell-based
Method in brief: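 Serum-starved (24 h) A549 cells at low confluence on coverslips treated 30 min at 1 μM; fixed in 4% formaldehyde, F-actin stained with phalloidin-rhodamine, DAPI nuclei. Five random fields scored; ruffle area per cell by intensity thresholding.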

[9] = biological target: T1, Protein kinase C alpha type; test: Activation of GFP-fused PKCalpha in HeLa cells assessed as […] from cytosol to membrane measured after 30 mins by DAPI staining based fluorescence microscopy; format: subcellular; settings: filed as activator
Method in brief: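 HeLa cells (5 × 10^4) transfected with pEGFP-N1-PKCα or -PKCε, plated on coverslips; after 24 h serum-starved 24 h, then treated 30 min. Methanol-fixed, DAPI-counterstained, imaged by fluorescence microscopy. Line scans across cytoplasm (~10–15 cells/group) give membrane/cytosol fluorescence ratio; operator blinded; mean ± SD.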

Q: Which results are given for `CC(C)CC(C/C=C1\CC(CO)(Cn2nnc(-c3ccccc3)n2)OC1=O)CC(C)C` (centres undefined)?
A: inhibition [1]: 37.5%; inhibition [2]: 69.2%

Q: How did the Activity [3] turn out when `Cc1ccc(-c2cn(CC3(CO)C/C(=C\CC(CC(C)C)CC(C)C)C(=O)O3)nn2)cc1` (centres undefined) was run?
A: inactive

Q: And the inhibition [4]?
A: 17%

Q: For `Cc1cc(OCC2(CO)C/C(=C\CC(CC(C)C)CC(C)C)C(=O)O2)no1` (centres undefined), which Ki [5] is on record?
A: 79.3 nM

Q: And the Ki [6]?
A: 33.6 nM

Q: And the Activity (A549 [7])?
A: inactive

Q: With `CC(C)CC(C/C=C1\CC(CO)(COC(=O)C(C)(C)C)OC1=O)CC(C)C` (centres undefined) as the compound, how does the Ki [5] read?
A: 23.6 nM

Q: What about the Ki [6] of the same compound?
A: 1.89 nM

Q: What about the fold change (FC) ([3]; filed as activator) of the same compound?
A: 43

Q: What about the Activity (A549 [8]) of the same compound?
A: Active

Q: And the Activity (A549 [7])?
A: inactive

Q: For `CCCCCCCCCCCCCC(=O)O[C@@H]1[C@@H](C)[C@@]2(O)[C@@H](C=C(CO)C[C@]3(O)C(=O)C(C)=C[C@@H]23)[C@@H]2C(C)(C)[C@]12OC(C)=O`, which Activity [3] is on record?
A: inactive

Q: What about the Activity [9] of the same compound?
A: Active

Q: Which inhibition [1] does the source give for `CC(C)=C1CC(CO)(Cn2nnc(-c3ccccc3)n2)OC1=O` (centres undefined) here?
A: 23.5%

Q: What about the Activity [3] of the same compound?
A: inactive

Q: For `CC(C)=C1CC(CO)(COc2cc(C)on2)OC1=O` (centres undefined), which inhibition [1] is on record?
A: 31.3%

Q: With `CC(C)=C1CC(CO)(Cn2cc(-c3ccc(C)cc3)nn2)OC1=O` (centres undefined) as the compound, how does the inhibition [1] read?
A: 11.7%

Q: And the Activity [3]?
A: inactive
